Compounds with a hit are over-represented: about 3.8% of the library has one in this group of screens.
MC4R antagonist – blocks human MC4R cAMP signaling; P32245; MC4R-expressing cells, MTII-stimulated cAMP, LANCE TR-FRET; inhibition, % at 6.5 µM; 0.48% of 360,000 active; AID 540295;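 active = inhibition above its plate's cutoff, the mean of tested wells on that plate plus 3 SD, cut at about 29% in these data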;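 note: 0% = Melanotan II alone and 100% = Melanotan II plus saturating MCL0020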
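material = U2OS cells stably expressing human melanocortin 4 receptor (MC4R) | also added = Melanotan II challenge | dosing = single nominal compound dose of 6.5 µM | detection = TR-FRET with Eu-cAMP and labeled anti-cAMP, 671 nm | replication = singlicate | timing = compound 30 min, challenge 1 h, detection 1 h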
CSC inhib – blocks cancer stem cells. AID 2717. cancer stem cell-like cells viability, luminescence. inhibition, % at 7.5 µM. 1.1% of 300,000 active; in the data active = inhibition above about 75%; tested in HMLE shEcad cells
TMEM16A act – mouse TMEM16A channel activation, primary screen; B-score at 10 µM; 0.3% of 340,000 active; HEK293 TMEM16A/YFP-H148Q/I152L, iodide quench fluorescence; stronger effect = lower value;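 active = fluorescence-ratio B-score plate-corrected deviation score at least 3 library SD below zero, with starting fluorescence score within 5 deviations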;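 note: channel opened by trigger with iodide after compound preincubation; score built on the fluorescence ratio of max minus min over baseline; more negative score means more quench and so TMEM16A activation or potentiation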
MC4R barr agon – activates human MC4R beta-arrestin recruitment; activation, % at 8.9 µM; 0.98% of 360,000 active; P32245; U2OS MC4R beta-arrestin complementation, luminescence; percent of melanotan II response, DMSO zero; AID 540308;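 active = activation above a per-plate cutoff, the mean activation of sample wells on that plate plus 3 SD, cut at about 8% in these data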
Beta apoptosis – beta cell apoptosis inhibition; protection from apoptosis, % (concentration not given with the values); AID 435005; 0.8% of 300,000 active; INS-1E cytokine-induced death, ATP luminescence, 48 h; percent of positive-control rescue, neutral wells zero;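 active = Every replicate reaches about 75%, or at least half do and their mean reaches it too, limit read from the data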;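 note: 0% = cytokine-treated negative control wells and 100% = positive control rescue; higher means more ATP so stronger rescue from cytokine killing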
ANO1 block – inhibitors of mouse TMEM16A calcium-activated chloride channel; HEK293 TMEM16A/YFP iodide influx fluorescence, ionomycin; 1.2% of 310,000 active; AID 588511; normalized B-score (activity score, 25-100; higher = stronger inhibition) at 10 µM; Q8BHY3;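 active = ratio plate-corrected score three or more library SD toward inhibition, starting fluorescence score within five deviations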;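 note: score derived from kinetic fluorescence span divided by baseline fluorescence per well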
* = called active by the depositor; i = inactive; . = not tested or not shown.

SMILES	MC4R antagonist	CSC inhib	TMEM16A act	MC4R barr agon	Beta apoptosis	ANO1 block
Cc1cc2c(cc1C)NC(=O)CC(C(F)(F)C(F)(F)C(F)(F)F)=N2	8.3	-7.5	i	8.7*	-2.2	i
S=C(Nc1cccc(Cl)c1)N1CCN(c2ccccn2)CC1	1.1	-3.6	i	-1.0	.	i
Cc1ccc(NC(=O)CSC(C)C(=O)OCc2cc(=O)oc3cc(O)ccc23)cc1 (stereo unspecified)	-2.0	.	.	1.1	.	.
O=C1N/C(=N\N=C\c2cccnc2)SC1Cc1ccc(SC(F)F)cc1 (stereo unspecified)	4.3	99.0*	i	-2.8	88.0*	i
CCc1ccc(-c2nc(CSCC(=O)NC3CC3)c(C)o2)cc1	1.0	-13.4	i	-4.0	4.6	i
O=C(Nc1nnc(-c2ccc3c(c2)CCCC3)o1)C1COc2ccccc2O1 (stereo unspecified)	1.5	31.1	i	-2.7	-3.6	25*
Cc1ccccc1C(=O)N1c2ccccc2OCC1C(C)(C)C (stereo unspecified)	0.1	21.2	i	2.4	-4.7	i
Cc1ccc(C(=O)N/C(=C\c2ccc(-c3cccc([N+](=O)[O-])c3)o2)C(=O)NCCCN(C)C)cc1	-19.2	11.7	i	0.5	6.9	i
COCCNC(=O)C1(C)CCCN(C(=O)c2c(-c3ccccc3)noc2C)C1 (stereo unspecified)	6.7	.	.	1.4	.	.
CCCCCCSc1ccc([C@H]2N[C@@](C)(C(=O)OC)[C@H]3C(=O)N(CC)C(=O)[C@@H]23)cc1	12.1	77.6*	i	3.8	33.3	i
S=C(Nc1ccccc1)N1CCCCCCC1	2.9	-5.8	-4.59*	-2.6	7.8	i
COc1ccc(NC(=O)C2CCN(S(=O)(=O)c3ccc(Cl)c(C(F)(F)F)c3)CC2)cn1	13.2	.	.	-0.4	.	.
O=c1c2c3c(sc2nc2sc(C4CC4)nn12)CCCC3	3.2	-14.7	i	-2.5	4.3	25*
Cn1cnc(S(=O)(=O)N2CCCCC2c2cc(C(=O)Nc3ccccc3Cl)no2)c1 (stereo unspecified)	13.6	.	.	-0.1	.	.
Cc1ccc([C@H]2C(C(=O)O)=CC[C@@H](c3cccc(Cl)c3)N2S(=O)(=O)c2ccc(C)cc2)cc1	8.5	.	.	-0.5	.	.
CCOC(=O)N1CCN(C(=O)CNS(=O)(=O)c2c(C)cc(C)cc2C)CC1	1.7	1.3	i	2.3	.	i
O=c1oc(C2(O)CCCCC2)cc2ccc(-c3ccc4[nH]ccc4c3)cc12	11.0	.	i	3.0	3.4	.
CC(C)C[C@H](NC(=O)OC(C)(C)C)c1nnc(SCC(=O)Nc2ccc(Br)cc2)o1	2.2	-8.7	i	8.3*	-7.3	i
CCCCn1c(N)c(N(CCOC)C(=O)CSc2nnc(-c3ccco3)n2CC)c(=O)[nH]c1=O	6.2	-13.8	i	-1.9	-4.3	.
CCc1ccc(OCCOCC(O)CN2CCN(Cc3ccc(Cl)cc3)CC2)cc1 (stereo unspecified)	9.8	31.9	i	0.3	19.5	100*
Cc1cc(/C=C2/SC(=S)N(c3cccc(Cl)c3)C2=O)c(C)n1-c1cccnc1	5.1	.	i	-3.4	125.1*	i
CNC[C@@H]1Oc2ccc(NC(=O)Nc3cccc4ccccc34)cc2C(=O)N([C@@H](C)CO)C[C@@H]1C	.	1.4	.	.	0.7	.
CSc1cccc(NC(=O)c2ccc(CN3CCc4ccccc4C3)cc2)c1	3.7	5.3	i	1.1	-1.3	100*
CN(c1nc2ccccc2n2c(C3CC3)nnc12)S(=O)(=O)c1ccccc1	11.9	5.2	i	-0.9	6.6	i
O=c1c2c(-c3ccccc3)csc2ncn1/N=C/c1cccc([N+](=O)[O-])c1O	-1.4	12.5	i	-1.6	-6.4	25*
Cc1sc(N(C(=O)CCc2ccccc2)c2ccc(C(=O)O)cc2)nc1-c1ccccc1	27.4	23.2	i	0.1	5.5	25*
COc1ccc2c(c1)[nH]c1c(N3CCN(Cc4ccc5c(c4)OCO5)CC3)ncnc12	5.6	8.8	i	-1.0	105.1*	100*
CC1CCN(c2ccc(NC(=O)c3ccc([N+](=O)[O-])o3)cc2)CC1	4.7	99.9*	i	2.7	85.5*	i
CC(C)(C)[C@H](NC(=O)c1ccc(N)c(Cl)c1)C(=O)N1CCC[C@H]1C(=O)N[C@H](C#N)CC(=O)O	1.5	.	.	-0.9	.	.
NNc1ncnc2scc(-c3ccc(Cl)cc3)c12	1.2	-6.5	i	-0.4	94.2*	i
